Measured values from different studies.
Lines come from different studies, so protocols differ.
Target: Serine/threonine-protein kinase Nek9 (NEK9, Homo sapiens, UniProt Q8TD19)
Sequence (Q8TD19 1-979, as in one of the studies): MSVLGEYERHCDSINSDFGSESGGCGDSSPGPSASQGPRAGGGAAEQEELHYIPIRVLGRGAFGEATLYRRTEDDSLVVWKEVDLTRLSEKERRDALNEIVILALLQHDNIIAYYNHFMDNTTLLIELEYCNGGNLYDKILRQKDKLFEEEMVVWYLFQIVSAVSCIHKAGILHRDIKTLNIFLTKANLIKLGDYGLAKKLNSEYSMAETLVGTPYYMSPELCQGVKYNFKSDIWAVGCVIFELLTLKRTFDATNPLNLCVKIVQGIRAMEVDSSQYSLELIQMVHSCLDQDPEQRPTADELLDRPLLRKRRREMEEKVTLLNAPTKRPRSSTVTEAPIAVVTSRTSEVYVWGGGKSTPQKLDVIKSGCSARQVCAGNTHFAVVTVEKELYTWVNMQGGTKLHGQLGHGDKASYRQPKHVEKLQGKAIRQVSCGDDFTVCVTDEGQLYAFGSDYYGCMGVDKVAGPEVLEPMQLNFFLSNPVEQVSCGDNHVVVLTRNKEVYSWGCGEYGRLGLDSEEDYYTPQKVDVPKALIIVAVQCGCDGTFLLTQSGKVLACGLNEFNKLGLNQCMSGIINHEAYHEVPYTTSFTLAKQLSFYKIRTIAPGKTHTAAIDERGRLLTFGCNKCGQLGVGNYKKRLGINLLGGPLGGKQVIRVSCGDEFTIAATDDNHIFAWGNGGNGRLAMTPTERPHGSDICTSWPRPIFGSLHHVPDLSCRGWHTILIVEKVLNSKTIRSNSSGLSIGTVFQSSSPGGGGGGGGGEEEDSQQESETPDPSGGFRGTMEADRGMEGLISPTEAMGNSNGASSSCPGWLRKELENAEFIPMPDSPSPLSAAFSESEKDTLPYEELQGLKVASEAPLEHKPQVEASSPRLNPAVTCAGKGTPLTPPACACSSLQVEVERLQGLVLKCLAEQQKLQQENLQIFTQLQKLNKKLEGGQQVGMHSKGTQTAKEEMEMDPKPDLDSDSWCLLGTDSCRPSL

Structure (SMILES)	read-out	action	technique	tested at	measurement	value
O=c1nc(-c2ccccn2)sc2ccccc12	binding		competition with immobilised ligand	1 µM	remaining binding	96%
O=C1NC(=O)c2cc(Nc3ccc(F)cc3)c(Nc3ccc(F)cc3)cc21	cell-free assay			0.5 µM	remaining signal	107%
COc1cc(Cl)c(C(=O)N[C@@H](CN[C@H]2CC[C@@H](N)CC2)Cc2ccc(C#N)cc2)cc1-c1ccc(CN[C@H](C)c2ccc(C)cc2)o1	enzyme activity	inhibitor		1 µM	remaining activity	127%
CCCS(=O)(=O)Nc1ccc(F)c(C(=O)c2c[nH]c3ncc(-c4ccc(Cl)cc4)cc23)c1F	enzyme activity	inhibitor		1 µM	inhibition	< 10%
CN1CC(Oc2cnc(C#N)cc2-c2ccn3nc(NC(=O)C4CC4)cc3c2)C1	enzyme activity	inhibitor		1 µM	inhibition	-3%
Oc1cccc(-c2nc(N3CCOCC3)c3oc4ncccc4c3n2)c1	cell-free assay			0.5 µM	remaining signal	99.3%
O=C(NCc1ncc(C(F)(F)F)cc1Cl)c1ccc2c(c1)C1(CCS(=O)(=O)CC1)[C@H](C1CC1)N2S(=O)(=O)c1ccc(F)cc1	cell-free assay		competition with immobilised ligand	1 µM	remaining binding	100%
O=C(Nc1cnn(-c2csc(C(=O)NC3COC3)c2)c1)Nc1c(F)cccc1Cl	enzyme activity	inhibitor		5 µM	remaining activity	88.4%
Clc1ccc(Nc2nnc(Cc3ccncc3)c3ccccc23)cc1	cell-free assay			0.5 µM	remaining signal	98.4%
C[C@H](NC(=O)c1cnc2n1[C@](C)(Cc1ccc(C#N)cc1)C(=O)N2c1cc(Cl)c(F)c(Cl)c1)C(=O)NC1(c2ccccn2)CC1	cell-free assay		competition with immobilised ligand	1 µM	remaining binding	100%
COc1cc(Nc2c(C#N)cnc3cc(OCCCN4CCN(C)CC4)c(OC)cc23)c(Cl)cc1Cl	cell-free assay			0.5 µM	remaining signal	94%
CCCOc1ccc([C@@H]2[C@@H](C(=O)O)[C@H](c3ccc4c(c3)OCO4)CN2CC(=O)Nc2c(CC)cccc2CC)cc1	cell-free assay		competition with immobilised ligand	1 µM	remaining binding	100%
CCOc1cc(-c2nncn2C)ccc1Nc1ncc2cc(C)nc(NCC(C)(C)C)c2n1	enzyme activity	inhibitor	FRET	1 µM	inhibition	< 15%
Cc1cc(NC(=O)c2cccc3cc(-c4cccc5[nH]nc(N)c45)ccc23)ccc1F	enzyme activity	inhibitor		0.1 µM	activity vs control	126%
CC(C)(C)c1nc(-c2cccc(NS(=O)(=O)c3c(F)cccc3F)c2F)c(-c2ccnc(N)n2)s1	enzyme activity	inhibitor	radiometric	1 µM	remaining activity	106%
CC/C(=N\NC(=O)NCc1cccc(O)c1)c1ccc(O)c(C)c1O	enzyme activity	inhibitor		0.1 µM	inhibition	-2.8%
CNCc1ccccc1-c1csc([C@H](C)Nc2nc(C)nc3cc(OC)c(OC)cc23)c1	cell-free assay		competition with immobilised ligand	1 µM	remaining binding	100%
COc1cc2ncnc(Nc3ccc(Oc4ccccc4)c(C)c3C)c2cc1OC	enzyme activity	inhibitor		1 µM	inhibition	5%
